What was measured:
[1] = Inhibition of disc eversion in Drosophila melanogaster imaginal disc cells at 18 uM; assay type: functional
Procedure, shortened: (§1)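 Larvae are Oregon-R, from eggs laid for 24 h at 25 °C on cornmeal medium with bromophenol blue. About 30 leg imaginal discs per culture are cultured 15 h at 25 °C in 1 mL minimal Robb's medium (pH 7.2) with 1 µg/mL 20-hydroxyecdysone and 18 µM compound. Spermidine at 100 µM is added as competitor where stated.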

[2] = Cytotoxicity against polyamine transporter deficient […] cells; assay type: ADME, cell-based; conditions: Cricetulus griseus
[3] = Inhibition of PAT assessed as cytotoxicity against CHO cells; assay type: cell-based; conditions: Cricetulus griseus
[4] = Inhibition of disc eversion in Drosophila melanogaster imaginal disc cells at 18 uM in presence of spermidine; assay type: functional; procedure, shortened: as §1
[5] = tested on: polyamine transporter; test: Ratio of IC50 for polyamine transporter deficient […] cells to IC50 for CHO cells; assay type: cell-based, Cricetulus griseus; conditions: chinese hamster, polyamine transporter deficient […] cells and CHO cells; read-out: Ratio IC50
Procedure, shortened: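 The ratio is the IC50 in the polyamine-transport-deficient CHO-MG line (MGBG-resistant after ethylmethanesulfonate mutagenesis) divided by the IC50 in parental CHO cells.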

[6] = tested on: L1210; test: Cytotoxicity against mouse L1210 cells; assay type: functional, cell-based
[7] = Cytotoxicity against Drosophila melanogaster imaginal disc cells by Trypan blue exclusion test; assay type: cell-based
Procedure, shortened: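 Oregon-R Drosophila melanogaster leg imaginal discs are dissected in Ringer's with 0.1% BSA and cultured 15 h at 25 °C in minimal Robb's medium (pH 7.2). The medium holds 18 µM conjugate and 1 µg/mL 20-hydroxyecdysone. Viability of noneverted disc cells is then judged by Trypan blue exclusion, with everted control discs for comparison.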

Structure (SMILES)	inhibition at 18 µM [1] [%]	IC50 [2] [µM]	IC50 [3] [µM]	inhibition at 18 µM [4] [%]	selectivity ratio [5]	IC50 [6] [µM]	Activity [7]
NCCCCNCc1c2ccccc2cc2ccccc12	78.4	7.6	7.7	100	1	–	–
CCN(CCCNCCCN)Cc1c2ccccc2cc2ccccc12	88.5	4	5.3	100	0.8	2.2	–
NCCCNCc1c2ccccc2cc2ccccc12	95.2	2.4	2.3	100	1	2.2	–
CCN(CCCCNCCCCN)Cc1c2ccccc2cc2ccccc12	5.5	21.9	–	–	1	–	–
NCCCCNCCCNCc1c2ccccc2cc2ccccc12	7.8	8.8	2.5	9.9	3.5	0.7	–
CCN(CCCN)Cc1c2ccccc2cc2ccccc12	75.7	6.6	7.7	90	0.9	5.1	–
NCCCCNCCCCNCc1c2ccccc2cc2ccccc12	97.6	66.7	0.45	8.7	148	–	Toxic
NCCCNCCCNCc1c2ccccc2cc2ccccc12	85.4	3.4	1.9	100	1.8	–	–
NCCCNCCCCNCc1c2ccccc2cc2ccccc12	73.9	9.5	0.4	23.8	24	0.4	Toxic
NCCCCNCCCN [SPERMIDINE]	4.8	–	–	–	–	–	–

From ChEMBL document CHEMBL1140719, “A Drosophila model to identify polyamine-drug conjugates that target the polyamine transporter in an intact epithelium” (J Med Chem, 2008)
